Hits are enriched below; roughly 6.4% of the tested compounds scored in any of these assays.
EphB4 ephrin blk = antagonists of human EphB4-ephrin-B2 interaction; P54760; EphB4 LBD / TNYL-RAW-Alexa532 peptide, fluorescence polarization; inhibition, % at 7 µM; hit rate 0.15% among 97,000; AID 720;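 active means inhibition above the screen-wide mean inhibition plus 3 SD, cut at about 15% in these data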;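 further: 0% = DMSO wells and 100% = excess unlabeled TNYL-RAW peptide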
Target sequence (P54760 whole entry, looked up, the tested form may be a part): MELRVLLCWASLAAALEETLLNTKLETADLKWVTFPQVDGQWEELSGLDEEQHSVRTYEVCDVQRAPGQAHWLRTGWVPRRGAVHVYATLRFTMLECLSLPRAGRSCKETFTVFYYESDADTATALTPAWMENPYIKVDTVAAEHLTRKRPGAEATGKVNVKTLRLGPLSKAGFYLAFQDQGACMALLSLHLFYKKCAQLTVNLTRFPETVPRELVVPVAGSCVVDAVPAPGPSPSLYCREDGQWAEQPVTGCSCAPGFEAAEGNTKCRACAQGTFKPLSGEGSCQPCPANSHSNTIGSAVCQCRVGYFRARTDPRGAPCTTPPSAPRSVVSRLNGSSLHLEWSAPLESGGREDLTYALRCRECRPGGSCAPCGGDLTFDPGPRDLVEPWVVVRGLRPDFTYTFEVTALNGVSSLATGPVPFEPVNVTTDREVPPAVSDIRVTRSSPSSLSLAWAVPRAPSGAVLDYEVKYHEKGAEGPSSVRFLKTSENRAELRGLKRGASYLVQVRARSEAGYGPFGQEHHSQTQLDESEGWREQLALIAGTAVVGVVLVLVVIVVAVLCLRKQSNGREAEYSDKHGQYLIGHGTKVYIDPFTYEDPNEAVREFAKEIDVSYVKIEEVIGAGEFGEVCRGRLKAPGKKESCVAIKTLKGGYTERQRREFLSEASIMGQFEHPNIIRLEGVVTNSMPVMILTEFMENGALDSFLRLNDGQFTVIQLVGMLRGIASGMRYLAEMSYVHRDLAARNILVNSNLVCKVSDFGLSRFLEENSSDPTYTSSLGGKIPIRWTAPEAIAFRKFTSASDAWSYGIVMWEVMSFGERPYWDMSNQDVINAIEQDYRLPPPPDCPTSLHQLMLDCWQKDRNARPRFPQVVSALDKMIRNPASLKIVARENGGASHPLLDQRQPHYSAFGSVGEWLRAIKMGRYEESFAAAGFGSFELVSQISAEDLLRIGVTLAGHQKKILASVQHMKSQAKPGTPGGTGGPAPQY
PostGolgi ctrl = inhibits growth of the yeast control strain; efflux-deficient yeast background strain, growth absorbance A615, 16 h; inhibition, % at 10 µM; hit rate 5% among 98,000; AID 738
PLK1 PBD inh = Plk1 (human) PBD binding inhibition | AID 693 | hit rate 0.13% among 97,000 | Plk1 PBD phosphopeptide binding, fluorescence polarization | inhibition, %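 (tested at about 20 µM)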; in the data active means inhibition above about 34%, passing the limit was not always enough
PostGolgi yeast = growth inhibition of a yeast mutant, post-Golgi transport screen; post-Golgi transport phenotypic cell assay; inhibition, % at 10 µM; hit rate 0.9% among 98,000; AID 739;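 further: yeast cells grown in 1536-well plates; yeast grown about 18 h at 30C before absorbance read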
PLK1 inh = PLK1 (human) kinase inhibition. P53350. recombinant PLK1 kinase, TR-FRET peptide phosphorylation. inhibition, % at 10 µM. hit rate 0.53% among 97,000;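 active means inhibition of 50% or more in the single-concentration screen; inactive means inhibition below 50%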;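 further: 0% = DMSO max control and 100% = H-89 dihydrochloride min control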
HIV Rev-RRE inh = HIV Rev-RRE protein-RNA interaction inhibition. P05866. Rev peptide-RRE RNA binding, FRET. inhibition, % at 8 µM. hit rate 0.79% among 97,000. AID 704;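 active means inhibition above the screen-wide mean plus 3 SD, cut at about 35% in these data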;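 further: 0% = median DMSO wells and 100% = median Neomycin B control wells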
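Test system: labelled RRE RNA duplex and labelled Rev peptide. Times: 5 min compound–RNA preincubation, then 15 min with peptide, 25 °C. Doses: single-dose 8 µM. Measured by: FRET, excitation 480 nm, emission 540 nm donor and 671 nm acceptor. Measure: % inhibition of FRET ratio versus controls.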
Redox H2O2 DR = generates H2O2 by redox cycling, flagging false Plk1 PBD hits. shares compounds with PLK1 PBD inh. EC50, µM. AID 876. 120 tested, under 10 active. redox cycling H2O2 generation, DTT, counter-screen; call rule not given here
An asterisk follows results filed as active; / = no result given; [ ] = another dose, or the depositor's remark. Unless noted, no stated cut-off is given here; in the data, active means inhibition above about 30%; inactive means the rest.

SMILES	EphB4 ephrin blk	PostGolgi ctrl	PLK1 PBD inh	PostGolgi yeast	PLK1 inh	HIV Rev-RRE inh	Redox H2O2 DR
NC(=O)Cn1c(S(=O)(=O)Cc2ccccc2)nc2ccccc21	1	/	43*	/	-12	4	>50
Nc1cc2nsnc2cc1Br	-7	-3	118*	4	25	11	13*
O=C(Nc1nc2ccccc2s1)c1cc2c(s1)-c1ccccc1OC2	2	-7	53*	-10	-16	13	>50
Cc1cccc2[nH]c3c(N4CCN(C(=O)c5ccco5)CC4)ncnc3c12	-5	11	51*	8	1	12	>50
CCC(C)(C)n1nnnc1C(C(C)C)N1CCSCC1 (centres undefined)	4	7	-7	4	-5	3	/
CCOC(=O)Cc1csc(NC(=O)CSc2nnc(-c3ccc(F)cc3)o2)n1	-4	5	40*	1	5	2	>50
CCN1C(=O)/C(=C/c2nc3ccccc3c(=O)n2-c2ccccc2)c2ccccc21	-10	17	57*	-3	-18	2	>50
N#Cc1c(SCC(N)=O)nc(-c2ccccc2)c2c1CCCC2	-2	17	5	-21	-19	3	/
COC(=O)CCc1c(C)[nH]c(=S)[nH]c1=O	5	24	45*	-4	-7	6	>50
Cc1cc2c(cc(C(=O)OC(C(=O)NCc3ccco3)C(C)C)n2C)o1 (centres undefined)	-13	14	6	15	-16	-2	/
C=CCn1c(-c2ccc(S(=O)(=O)N3CCOCC3)cc2)csc1=Nc1ccccc1	6	29	18	-1	-19	3	/
NC(=O)C1CCN(C2=C(Cl)C(=O)c3ccccc3C2=O)CC1	2	-1	66*	14	11	5	>50
Cc1ccc(NC(=O)C2CC=CCC2C(=O)N2CCCCC2)cc1 (centres undefined)	-8	-2	43*	10	3	-3	>50
O=C1CN(c2ccc(Br)cc2)C(=O)N1CC(=O)N1CCCc2ccccc21	-2	7	46*	1	-16	13	>50
CCC(=O)Nc1ccc(N2CCN(C(=O)c3ccccc3C)CC2)cc1	10	6	-3	4	-2	-2	/
COc1cccc(Oc2nnnn2-c2ccccc2)c1	-8	11	-12	4	-5	-3	/
c1ccc2c(N3CCOCC3)nc(-c3ccncc3)nc2c1	6	9	-1	7	4	8	/
CC1CCCC(NC2CCCCNC2=O)C1 (centres undefined)	1	-12	43*	23	-2	5	>50
CN1CCCc2cc(C=O)ccc21	-9	/	21	/	-3	4	/
CCCCN(CCCC)CCNC(=O)CNC(=O)c1cccs1	3	-7	4	-13	-4	7	/
O=C(CN1C(=O)COc2ccccc21)NCc1ccc(C(=O)O)cc1	-4	2	51*	-10	5	5	>50
Cc1ccc(CC(=O)N2CCN(c3cccc(C(F)(F)F)c3)CC2)cc1	6	20	-9	0	-9	1	/
CS(=O)(=O)N1CCN(C/C=C/c2ccccc2)CC1	-3	5	47*	-5	8	-2	>50
CCC(=O)N1CCN(c2ccc(NC(=O)c3ccc4c(c3)OCO4)cc2)CC1	6	-11	44*	-1	-10	0	>50
O=C(Nc1cc(C(F)(F)F)cc(C(F)(F)F)c1)c1ccc(Cn2cc(C(F)(F)F)ccc2=O)cc1	1	-3	4	9	-3	13	/
SMILES	EphB4 ephrin blk	PostGolgi ctrl	PLK1 PBD inh	PostGolgi yeast	PLK1 inh	HIV Rev-RRE inh	Redox H2O2 DR
Cc1cc(C)c(S(=O)(=O)N2CCC(C(=O)NCc3ccco3)CC2)c(C)c1	9	5	-15	2	-5	4	/
Cc1nn(C(C)C(=O)N2CCCCC2)c(=O)c2c1sc1ccccc12 (centres undefined)	-5	23	43*	11	-9	3	>50
CCOC(=O)C1CCN(S(=O)(=O)c2cccc3nonc23)CC1	/	8	/	15	/	/	/
CC1C(=NO)C(C)C(c2ccc(N(C)C)cc2)NC1c1ccc(N(C)C)cc1 (centres undefined)	4	5	-9	-3	1	-3	/
Cc1occc1-c1nnc(SCC(=O)c2c[nH]c3ccccc23)n1C	7	4	-5	-2	1	7	/
NS(=O)(=O)c1ccc(NCc2ccccc2OCc2ccc(F)cc2)cc1	7	29	-15	-4	-5	14	/
CC1CCCN(C(=O)C(C)Sc2nc(-c3ccccc3)cc(C(F)(F)F)n2)C1 (centres undefined)	-3	26	12	-6	-4	-5	/
COc1ccc(N(C)C2=NS(=O)(=O)c3ccccc32)cc1	-2	-6	54*	-1	6	5	>50
CC(C)c1ccc(N(CC(=O)NCCSC(C)(C)C)S(C)(=O)=O)cc1	4	9	-15	-1	-5	-7	/
COc1ccc(S(=O)(=O)N(C)CC(=O)Nc2ccccc2C(F)(F)F)cc1	8	12	35*	6	-15	7	>50
C/C(CC(=O)Nc1ccc(OCc2ccccc2)cc1)=N\NC(=O)C(=O)Nc1ccc(C)c(Cl)c1	-10	3	-9	5	-2	5	/
O=C(c1ccc(-n2cnnn2)cc1)N1CCCCC1	-3	/	48*	/	-9	1	>50
C=CCn1c2ccccc2c2nnc(SCc3ccc4nonc4c3)nc21	0	6	50*	-1	-6	10	>50
CC(=O)Nc1ccc(NC(=O)COC(=O)Cc2cccs2)cc1	-3	-1	-27	-4	-3	6	/
Cc1ccc(OCC(=O)Nc2ccc(N3CCOCC3)cc2)cc1	-4	24	39*	3	-8	1	>50
COC(=O)c1sc2nc(N3CCCCC3)c3c(c2c1N)CC(C)(C)N(C)C3	10	/	-20	/	-20	7	/
Cc1ccc(Cl)cc1N1CCN(S(=O)(=O)c2ccc3c(c2)oc(=O)n3C)CC1	-11	37*	39*	-3	-9	6	>50
CC1Cn2c(nnc2-c2cc3ccccc3cc2O)S1 (centres undefined)	-1	2	57*	-3	-5	2	>50
O=C1CCN2C=Nc3cccc4ccc1c2c34	-4	-2	51*	5	-20	130*[fluorescence artefact?]	>50
Cc1nc(-c2c(-c3ccc(O)cc3O)noc2C(F)(F)F)cs1	-4	8	-10	3	-5	8	/
CCOc1ccccc1N1CCN(C2=C(NS(=O)(=O)c3cccs3)C(=O)c3ccccc3C2=O)CC1	-2	28	59*	-10	7	3	>50
Fc1ccccc1Cc1nnc2n1N=C(c1ccc(Cl)cc1)CS2	1	6	15	-2	-3	8	/
NC(=O)C1(N2CCCCC2)CCN(C(=O)NC2CCCCC2)CC1	8	16	52*	10	-3	9	>50
O=C(CNS(=O)(=O)c1ccc(Br)s1)Nc1ccc2c(c1)OCCO2	0	-4	-5	8	7	4	/

Screens: PubChem BioAssay, several laboratories
